Results taken from ChEMBL document CHEMBL1799931, “Synthesis, evaluation and metabolic studies of radiotracers containing a 4-(4-[18F]-fluorobenzyl)piperidin-1-yl moiety for the PET imaging of NR2B NMDA receptors” (Eur J Med Chem, 2011).

How the values were obtained:
[1] = target: T1, Glutamate NMDA receptor; GRIN1/GRIN2B (Homo sapiens, UniProt Q05586+Q13224); assay: Antagonist activity at human NR1a/NR2B receptor expressed in mouse fibroblast LMTK cells assessed as inhibition of Glu/Gly induced Ca2+ influx; assay type: functional, cell-based
[2] = target: T1, Glutamate NMDA receptor; GRIN1/GRIN2B; assay: Antagonist activity against NR1a/NR2B receptor transfected in human HEK293 cells assessed as inhibition of NMDA-induced Ca2+ influx; assay type: functional, cell-based
Muscle tissue = assay: Biodistribution in Sprague-Dawley rat muscle at 3.2 to 18.6 MBq, iv after 120 mins by micro PET analysis; assay type: ADME, organism-based; conditions: in vivo, 2 h
In short: (§1)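 Male Sprague-Dawley rats (235-310 g) under isoflurane got 18F radiotracer (3.2-18.6 MBq) by tail-vein catheter, n = 3. Dynamic microPET scan for 120 min, then ex vivo tissue counting at 120 min post-injection. Values are %ID/g ± SEM.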

[3] = Biodistribution in Sprague-Dawley rat fat at 3.2 to 18.6 MBq, iv after 120 mins by micro PET analysis; assay type: ADME, organism-based, Adipose tissue; conditions: in vivo, 2 h; in short: as §1
Brain = assay: Biodistribution in Sprague-Dawley rat brain at 3.2 to 18.6 MBq, iv after 120 mins by micro PET analysis; assay type: ADME, organism-based; conditions: in vivo, 2 h; in short: as §1
Bone = assay: Biodistribution in Sprague-Dawley rat bone at 3.2 to 18.6 MBq, iv after 120 mins by micro PET analysis; assay type: ADME, organism-based, Bone element; conditions: in vivo, 2 h; in short: as §1
Thymus = assay: Biodistribution in Sprague-Dawley rat thymus at 3.2 to 18.6 MBq, iv after 120 mins by micro PET analysis; assay type: ADME, organism-based; conditions: in vivo, 2 h; in short: as §1
[4] = Metabolic stability in Sprague-Dawley rat plasma assessed as half life by radio thin layer chromatography analysis; assay type: ADME, cell-free
In short: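 Anesthetized male Sprague-Dawley rats (235-330 g) given radiotracer (3.2-15.1 MBq). Femoral arterial blood was sampled over 90 min and plasma gamma-counted. Plasma was diluted with acetonitrile, centrifuged and run on silica radio-TLC with cold reference, giving parent and radiometabolite fractions.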

Lung = assay: Biodistribution in Sprague-Dawley rat lung at 3.2 to 18.6 MBq, iv after 120 mins by micro PET analysis; assay type: ADME, organism-based; conditions: in vivo, 2 h; in short: as §1
Heart = assay: Biodistribution in Sprague-Dawley rat heart at 3.2 to 18.6 MBq, iv after 120 mins by micro PET analysis; assay type: ADME, organism-based; conditions: in vivo, 2 h; in short: as §1
Pancreas = assay: Biodistribution in Sprague-Dawley rat pancreas at 3.2 to 18.6 MBq, iv after 120 mins by micro PET analysis; assay type: ADME, organism-based; conditions: in vivo, 2 h; in short: as §1
Liver [5] = assay: Biodistribution in Sprague-Dawley rat liver at 3.2 to 18.6 MBq, iv after 120 mins by micro PET analysis; assay type: ADME, organism-based; conditions: in vivo, 2 h; in short: as §1
Spleen = assay: Biodistribution in Sprague-Dawley rat spleen at 3.2 to 18.6 MBq, iv after 120 mins by micro PET analysis; assay type: ADME, organism-based; conditions: in vivo, 2 h; in short: as §1
Kidney = assay: Biodistribution in Sprague-Dawley rat kidney at 3.2 to 18.6 MBq, iv after 120 mins by micro PET analysis; assay type: ADME, organism-based; conditions: in vivo, 2 h; in short: as §1
[6] = Biodistribution in Sprague-Dawley rat urine at 3.2 to 18.6 MBq, iv after 120 mins by micro PET analysis; assay type: ADME, organism-based; conditions: in vivo, 2 h; in short: as §1
Rattus norvegicus = assay: Biodistribution in Sprague-Dawley rat bladder at 3.2 to 18.6 MBq, iv after 120 mins by micro PET analysis; assay type: ADME, organism-based, Urinary bladder; conditions: in vivo, 2 h; in short: as §1
Intestine = assay: Biodistribution in Sprague-Dawley rat intestine at 3.2 to 18.6 MBq, iv after 120 mins by micro PET analysis; assay type: ADME, organism-based; conditions: in vivo, 2 h; in short: as §1
Hippocampus = assay: Biodistribution in Sprague-Dawley rat hippocampus at 3.2 to 18.6 MBq, iv after 120 mins by micro PET analysis; conditions: in vivo, 2 h
Cerebellum = assay: Biodistribution in Sprague-Dawley rat cerebellum at 3.2 to 18.6 MBq, iv after 120 mins by micro PET analysis; conditions: in vivo, 2 h
[7] = target: Glutamate NMDA receptor; GRIN1/GRIN2A (Homo sapiens) (UniProt Q05586+Q12879); assay: Antagonist activity against NR1a/NR2A receptor transfected in human HEK293 cells assessed as inhibition of NMDA-induced Ca2+ influx at 10 uM; assay type: functional, cell-based
In short: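 HEK293 cells co-transfected 1:1 with NR1-1a plus NR2A-GFP or NR2B-GFP, D-APV (100 µM) after transfection, used at 24 h. Cells loaded with Fura-2/AM 45 min at 37 °C, then held in HBBSS with glycine, pH 7.45, at room temperature under perfusion. NMDA 100 µM for 30 s; ligands applied 60 s before and during.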

[8] = target: T1, Glutamate NMDA receptor; GRIN1/GRIN2B; assay: Displacement of [3H]-Ro-256981 from recombinant NR1/NR2B receptor; assay type: protein-complex assay
Mus musculus = assay: Analgesic activity in po dosed mouse assessed as licking behavior measured after 20 to 25 mins by formalin test; assay type: functional, organism-based
[9] = Metabolic stability in Sprague-Dawley rat assessed as unmetabolized parent compound in urine at 10 mg/kg, iv after 1 hr by MS/MS analysis; assay type: ADME, organism-based; set-up: dose 10 mg/kg, route intravenous; conditions: in vivo
In short: (§2)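 Two anesthetized male Sprague-Dawley rats got 10 mg/kg in sterile water by tail vein; two controls got sterile water at 1 mL/kg. Rats were kept awake 1 h, then decapitated. Plasma and urine went to LC-MS/MS, full scans compared with control.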

Plasma [10] = assay: Metabolic stability in Sprague-Dawley rat assessed as unmetabolized parent compound in plasma at 10 mg/kg, iv after 1 hr by MS/MS analysis; assay type: ADME, organism-based; set-up: dose 10 mg/kg, route intravenous; conditions: in vivo; in short: as §2
Plasma [11] = assay: Metabolic stability of the compound in rat plasma after 30 mins; assay type: ADME, cell-free; conditions: 0.5 h
In short: (§3)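 Rat plasma or liver homogenate (0.450 mL) spiked with ligand at 5-200 mg/L. Samples were deproteinized with acetonitrile immediately or after 30 min at 37 °C, then analysed by HPLC in triplicate injections.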

Liver [12] = assay: Metabolic stability of the compound in rat liver homogenate after 30 mins; assay type: ADME, tissue-based; conditions: tissue homogenate, 0.5 h; in short: as §3

T1 sequence (Q13224 whole entry, other chains not shown): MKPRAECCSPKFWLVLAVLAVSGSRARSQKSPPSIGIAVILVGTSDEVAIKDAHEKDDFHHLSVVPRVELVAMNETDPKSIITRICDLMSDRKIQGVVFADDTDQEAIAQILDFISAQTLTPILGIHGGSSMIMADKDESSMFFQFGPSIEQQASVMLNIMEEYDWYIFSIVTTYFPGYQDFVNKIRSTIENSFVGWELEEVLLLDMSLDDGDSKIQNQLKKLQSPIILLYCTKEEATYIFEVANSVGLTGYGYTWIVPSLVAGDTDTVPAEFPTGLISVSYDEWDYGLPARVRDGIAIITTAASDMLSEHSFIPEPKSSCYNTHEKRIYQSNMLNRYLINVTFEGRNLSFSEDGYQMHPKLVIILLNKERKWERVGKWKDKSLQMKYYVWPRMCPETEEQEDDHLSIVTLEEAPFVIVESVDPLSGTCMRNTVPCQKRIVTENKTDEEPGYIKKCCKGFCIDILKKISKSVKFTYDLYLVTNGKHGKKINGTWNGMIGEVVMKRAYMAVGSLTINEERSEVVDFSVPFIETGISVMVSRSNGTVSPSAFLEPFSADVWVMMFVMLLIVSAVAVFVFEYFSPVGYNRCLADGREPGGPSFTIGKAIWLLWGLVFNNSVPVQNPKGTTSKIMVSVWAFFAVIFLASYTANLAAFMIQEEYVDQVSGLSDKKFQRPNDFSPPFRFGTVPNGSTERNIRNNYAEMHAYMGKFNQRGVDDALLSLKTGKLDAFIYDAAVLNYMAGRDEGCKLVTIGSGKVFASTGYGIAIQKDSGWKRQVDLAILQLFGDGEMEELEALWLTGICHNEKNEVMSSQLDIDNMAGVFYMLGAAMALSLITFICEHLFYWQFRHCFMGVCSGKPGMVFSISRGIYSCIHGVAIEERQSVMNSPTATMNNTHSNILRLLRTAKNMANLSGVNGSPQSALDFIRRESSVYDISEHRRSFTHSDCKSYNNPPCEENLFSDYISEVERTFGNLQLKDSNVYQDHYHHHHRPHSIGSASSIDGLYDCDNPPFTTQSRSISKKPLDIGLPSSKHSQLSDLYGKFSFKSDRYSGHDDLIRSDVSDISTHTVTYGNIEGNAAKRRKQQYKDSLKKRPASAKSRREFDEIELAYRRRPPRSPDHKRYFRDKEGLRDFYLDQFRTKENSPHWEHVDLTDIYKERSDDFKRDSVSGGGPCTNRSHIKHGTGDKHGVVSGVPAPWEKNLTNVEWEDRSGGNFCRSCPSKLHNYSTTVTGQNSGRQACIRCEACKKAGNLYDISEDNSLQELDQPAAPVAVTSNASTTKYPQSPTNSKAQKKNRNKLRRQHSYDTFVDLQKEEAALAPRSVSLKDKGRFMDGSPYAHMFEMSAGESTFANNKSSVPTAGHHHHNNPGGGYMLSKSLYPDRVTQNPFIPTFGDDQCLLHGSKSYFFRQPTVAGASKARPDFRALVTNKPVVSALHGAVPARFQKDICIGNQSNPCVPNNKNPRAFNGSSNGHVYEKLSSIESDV

With `CS(=O)(=O)Nc1ccc2nc(CN3CCC(Cc4ccccc4)CC3)[nH]c2c1` the IC50 [1] was 1.4 nM and the IC50 [2] was 50.3 nM.
In the case of `Oc1ccc2[nH]c(CN3CCC(Cc4ccc([18F])cc4)CC3)nc2c1`, the Drug uptake (Muscle tissue) is reported as 0.044 % ID/g, the Drug uptake [3] is reported as 0.098 % ID/g and the Drug uptake (Brain) is reported as 0.035 % ID/g. For the same compound, the Drug uptake (Bone) was 1.576 % ID/g, the Drug uptake (Thymus) was 0.225 % ID/g and the half-life [4] was 35 min. For the same compound, the Drug uptake (Lung) was 0.445 % ID/g, the Drug uptake (Heart) was 0.068 % ID/g and the Drug uptake (Pancreas) was 0.391 % ID/g. For the same compound, the Drug uptake (Liver [5]) was 2.255 % ID/g, the Drug uptake (Spleen) was 0.305 % ID/g and the Drug uptake (Kidney) was 0.384 % ID/g. For the same compound, the Drug uptake [6] was 1.327 % ID/g, the Drug uptake (Rattus norvegicus) was 0.373 % ID/g and the Drug uptake (Intestine) was 0.188 % ID/g. For the same compound, the Drug uptake (Hippocampus) was 0.037 % ID/g and the Drug uptake (Cerebellum) was 0.035 % ID/g.
`O=C(Nc1ccc2[nH]c(=O)sc2c1)C(=O)N1CCC(Cc2ccc(F)cc2)CC1` showed an IC50 [2] of 840 nM and an inhibition [7] of 13.2%.
In the case of `O=C(Nc1ccc2[nH]c(=O)[nH]c2c1)C(=O)N1CCC(Cc2ccccc2)CC1`, the IC50 [8] is reported as 8 nM.
`O=C(Nc1ccc2nc(O)sc2c1)C(=O)N1CCC(Cc2ccccc2)CC1` gave an ED50 (Mus musculus) of 0.5 mg/kg.
With `CS(=O)(=O)Nc1ccc2[nH]c(CN3CCC(Cc4ccc(F)cc4)CC3)nc2c1` the IC50 [2] was 57.7 nM.
In the case of `Fc1ccc(CC2CCNCC2)cc1`, the Stability [9] is reported as “Unstable” and the Stability (Plasma [10]) is reported as “Unstable”.
In the case of `Cc1ccc(CC2CCN(C(=O)C(=O)Nc3ccc4c(c3)CC(=O)N4)CC2)cc1`, the ED50 (Mus musculus) is reported as 0.5 mg/kg.
In the case of `O=C(Nc1ccc2[nH]c(=O)oc2c1)C(=O)N1CCC(Cc2ccc(F)cc2)CC1` [RADIPRODIL], the IC50 [8] is reported as 6 nM, the IC50 [2] is reported as 69.9 nM and the Stability (Plasma [11]) is reported as “Stable”. For the same compound, the Stability (Liver [12]) was “Stable”.
